Assay [1] has as its target T1, NAD-dependent protein deacetylase sirtuin-2 (Homo sapiens, UniProt Q8IXJ6).
T1 sequence (Q8IXJ6 whole entry): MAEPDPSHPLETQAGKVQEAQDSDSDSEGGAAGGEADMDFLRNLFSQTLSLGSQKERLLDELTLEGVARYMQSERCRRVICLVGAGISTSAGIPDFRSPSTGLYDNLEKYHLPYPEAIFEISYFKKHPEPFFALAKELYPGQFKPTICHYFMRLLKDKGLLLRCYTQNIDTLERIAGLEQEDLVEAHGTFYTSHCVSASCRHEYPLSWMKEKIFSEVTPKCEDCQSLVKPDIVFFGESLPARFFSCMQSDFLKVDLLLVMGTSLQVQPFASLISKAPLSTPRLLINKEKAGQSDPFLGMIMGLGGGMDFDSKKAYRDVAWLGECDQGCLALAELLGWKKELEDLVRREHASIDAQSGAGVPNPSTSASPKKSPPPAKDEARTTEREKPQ
The assay is described as follows: Inhibition of human SIRT2 defatty-acylation activity using peptide substrate in presence of NAD+ by HPLC analysis.

For assay [2], the target named is T2, Protein cereblon/NAD-dependent protein deacetylase sirtuin-2 (Homo sapiens) (UniProt Q8IXJ6+Q96SW2). The experiment in a line: Protac activity at CRBN/SIRT2 in human MCF7 cells assessed as SIRT2 degradation at 5 uM preincubated with proteasome inhibitior MG132 for 2 hrs followed by compound addition measured after 16 hrs by immunoblot analysis. Format: cell-based. Summed up: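 Proteasome dependence: MCF7 cells pretreated 2 h with 5 μM MG132, then cotreated with 5 μM compound plus 5 μM MG132 for 16 h more; SIRT2 detected by immunoblot.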

The target in assay [3] is NAD-dependent protein deacylase sirtuin-5, mitochondrial (Homo sapiens, UniProt Q9NXA8). The assay is described as follows: Inhibition of human SIRT5 deacetylation activity using H3K9Ac as substrate preincubated for 15 mins in presence of NAD+ followed by substrate addition by HPLC analysis. Summed up:
(§1)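 In vitro sirtuin reaction mixture with compound at a range of concentrations. Compound was preincubated with NAD+ and the enzyme before the substrate peptide was added. IC50 taken from the concentration series.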

The target of assay [4] is Protein cereblon/NAD-dependent protein deacetylase sirtuin-3, mitochondrial (Homo sapiens) (UniProt Q9NTG7+Q96SW2). The assay is described as follows: Protac activity at CRBN/SIRT3 in human MCF7 cells assessed as SIRT3 degradation at 5 to 10 uM after 48 hrs by immunoblot analysis. Format: cell-based. To be noted: dose microM 5-10, time 48.0 hrs. Summed up: (§2)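 MCF7 or BT-549 cells exposed to inhibitor at the indicated concentrations for 48 h; SIRT1, SIRT2 and SIRT3 levels read by immunoblot.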

Assay [5] concerns the target T2, Protein cereblon/NAD-dependent protein deacetylase sirtuin-2 (Homo sapiens). The experiment in a line: Protac activity at CRBN/SIRT2 in human MDA-MB-231 cells assessed as SIRT2 degradation after 48 hrs by immunoblot analysis. Format: cell-based. Summed up: (§3)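 In MDA-MB-231 and MDA-MB-468 cells, SIRT2 was assessed by immunoblot after compound treatment.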
Assay [6] has the same target. The assay is described as follows: Protac activity at CRBN/SIRT2 in human MCF7 cells assessed as inhibition of SIRT2 deacetylation by measuring increase in acetylated-alpha tubulin level at 10 uM measured after 12 hrs by DAPI staining based immunofluorescence microscopic analysis. Format: cell-based. Summed up:
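MCF7 cells treated for 12 h with 5 or 10 μM, DMSO as control. Acetyl-α-tubulin (K40) was imaged by immunofluorescence, and fluorescence intensity was quantified and normalized to vehicle.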

Assay [7] concerns the target Protein cereblon/NAD-dependent protein deacylase sirtuin-6 (Homo sapiens) (UniProt Q8N6T7+Q96SW2). The experiment in a line: Protac activity at CRBN/SIRT6 in human HEK293T cells assessed as abundance ratio at 5 uM incubated for 16 hrs by TMT global proteomics assay relative to DMSO. The note with it: HEK-293T. The format is cell-based. Summed up: (§4)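 HEK 293T cells were treated for 16 h. Global proteome was quantified by Tandem Mass Tag labelling. The abundance ratio of each sirtuin was taken against DMSO-treated cells.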

A further assay has as its system MCF7. The assay is described as follows: Cytotoxicity against human MCF7 cells assessed as reduction in cell viability after 72 hrs. Format: functional, cell-based. Summed up:
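Cells incubated with compound or thalidomide for 72 h; cell viability read out at the end of exposure.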

Assay [8] has as its target T3, Protein cereblon/NAD-dependent protein deacetylase sirtuin-1 (Homo sapiens) (UniProt Q96EB6+Q96SW2). The experiment in a line: Protac activity at CRBN/SIRT1 in human MCF7 cells assessed as SIRT1 degradation at 5 to 10 uM after 48 hrs by immunoblot analysis. The format is cell-based. The note with it: dose microM 5-10, time 48.0 hrs. Summed up:
as §2

Assay [9] concerns the target T3, Protein cereblon/NAD-dependent protein deacetylase sirtuin-1 (Homo sapiens). The assay is described as follows: Protac activity at CRBN/SIRT1 in human HEK293T cells assessed as abundance ratio at 5 uM incubated for 16 hrs by TMT global proteomics assay relative to DMSO. Format: cell-based. To be noted: HEK-293T. Summed up:
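HEK 293T cells given 5 μM compound for 16 h. Global proteomics used Tandem Mass Tag labelling, and each sirtuin's abundance is given as a ratio of treated to DMSO-treated cells.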

Assay [10] has as its target T4, NAD-dependent protein deacetylase sirtuin-3, mitochondrial (Homo sapiens, UniProt Q9NTG7).
T4 sequence (Q9NTG7 whole entry): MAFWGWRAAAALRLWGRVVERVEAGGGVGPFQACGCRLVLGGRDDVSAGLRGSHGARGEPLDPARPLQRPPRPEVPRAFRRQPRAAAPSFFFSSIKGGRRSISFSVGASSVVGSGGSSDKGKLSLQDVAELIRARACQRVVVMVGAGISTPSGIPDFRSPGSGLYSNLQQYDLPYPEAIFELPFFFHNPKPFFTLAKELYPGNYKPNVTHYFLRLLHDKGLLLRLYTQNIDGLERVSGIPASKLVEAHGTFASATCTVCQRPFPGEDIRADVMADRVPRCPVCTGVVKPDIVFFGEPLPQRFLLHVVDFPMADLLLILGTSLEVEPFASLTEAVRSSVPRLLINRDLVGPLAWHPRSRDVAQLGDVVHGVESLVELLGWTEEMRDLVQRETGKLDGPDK
The experiment in a line: Inhibition of human SIRT3 deacetylation activity using H3K9Ac as substrate preincubated for 15 mins in presence of NAD+ followed by substrate addition by HPLC analysis. Summed up:
as §1

In assay [11] the target is T3, Protein cereblon/NAD-dependent protein deacetylase sirtuin-1 (Homo sapiens). The experiment in a line: Protac activity at CRBN/SIRT1 in human BT549 cells assessed as SIRT1 degradation at 5 to 10 uM after 48 hrs by immunoblot analysis. The format is cell-based. To be noted: BT-549, dose microM 5-10, time 48.0 hrs. Summed up: as §2
The target of assay [12] is T2, Protein cereblon/NAD-dependent protein deacetylase sirtuin-2 (Homo sapiens). The assay is described as follows: Protac activity at CRBN/SIRT2 in human HEK293T cells assessed as abundance ratio at 5 uM incubated for 16 hrs by TMT global proteomics assay relative to DMSO. To be noted: HEK-293T. The format is cell-based. Summed up:
as §4

The target is the same in assay [13]. The assay is described as follows: Protac activity at CRBN/SIRT2 in human MDA-MB-468 cells assessed as SIRT2 degradation after 48 hrs by immunoblot analysis. The format is cell-based. Summed up:
as §3

In assay [14] the target is T3, Protein cereblon/NAD-dependent protein deacetylase sirtuin-1 (Homo sapiens). The assay is described as follows: Protac activity at CRBN/SIRT1 in human HEK293T cells stably expressing flag-tagged K-Ras4a-G12V assessed as inhibition of SIRT2 defatty-acylation at 1 uM incubated for 48 hrs by immunoblot analysis. The note with it: HEK-293T. The format is cell-based. Summed up:
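HEK 293T cells stably overexpressing Flag-tagged K-Ras4a-G12V (confirmed by pan-Ras blot) were exposed to 1 μM compound for 48 h. SIRT1, SIRT2 and SIRT3 levels were then read by immunoblot.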

For assay [15], the target named is NAD-dependent protein deacylase sirtuin-6 (Homo sapiens, UniProt Q8N6T7). The assay is described as follows: Inhibition of human SIRT6 deacetylation activity using H3K9Ac as substrate preincubated for 15 mins in presence of NAD+ followed by substrate addition by HPLC analysis. Summed up:
as §1

Calls of active or inactive are those of the source. The calls are words filed in the database; no cut-off is given here.

T3 sequence (Q96EB6 whole entry, looked up): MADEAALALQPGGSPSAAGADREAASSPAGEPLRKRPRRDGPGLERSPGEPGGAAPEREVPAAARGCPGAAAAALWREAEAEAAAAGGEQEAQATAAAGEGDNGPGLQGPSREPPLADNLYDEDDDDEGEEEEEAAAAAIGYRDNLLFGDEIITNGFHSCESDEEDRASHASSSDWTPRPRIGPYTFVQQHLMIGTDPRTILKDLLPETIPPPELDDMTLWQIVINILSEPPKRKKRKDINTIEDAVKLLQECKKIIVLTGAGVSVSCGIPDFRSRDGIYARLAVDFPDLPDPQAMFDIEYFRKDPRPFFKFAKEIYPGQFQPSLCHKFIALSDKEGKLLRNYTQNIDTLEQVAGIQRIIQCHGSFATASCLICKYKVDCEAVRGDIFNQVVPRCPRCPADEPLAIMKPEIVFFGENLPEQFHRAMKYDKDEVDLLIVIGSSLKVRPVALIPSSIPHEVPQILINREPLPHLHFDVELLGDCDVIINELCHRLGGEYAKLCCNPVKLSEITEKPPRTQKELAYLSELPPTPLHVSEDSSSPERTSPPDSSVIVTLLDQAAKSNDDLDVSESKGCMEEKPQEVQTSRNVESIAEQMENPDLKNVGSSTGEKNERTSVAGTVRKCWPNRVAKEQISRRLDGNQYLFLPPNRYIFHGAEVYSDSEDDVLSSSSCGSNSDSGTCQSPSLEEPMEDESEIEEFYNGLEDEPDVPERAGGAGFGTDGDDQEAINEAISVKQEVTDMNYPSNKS
T3 sequence (Q96SW2 whole entry, looked up): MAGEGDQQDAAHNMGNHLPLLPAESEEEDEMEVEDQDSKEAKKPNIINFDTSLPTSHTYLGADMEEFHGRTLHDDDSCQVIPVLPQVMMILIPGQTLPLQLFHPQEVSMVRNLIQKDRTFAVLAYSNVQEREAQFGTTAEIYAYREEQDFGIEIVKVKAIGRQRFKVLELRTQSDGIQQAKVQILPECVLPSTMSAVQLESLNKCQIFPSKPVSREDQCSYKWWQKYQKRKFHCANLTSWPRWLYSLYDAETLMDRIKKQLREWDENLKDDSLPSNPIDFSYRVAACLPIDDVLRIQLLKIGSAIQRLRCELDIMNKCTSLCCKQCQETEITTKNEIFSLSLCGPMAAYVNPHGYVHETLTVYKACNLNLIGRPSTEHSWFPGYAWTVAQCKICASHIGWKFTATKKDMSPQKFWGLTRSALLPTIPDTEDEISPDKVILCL
T2 sequence (Q96SW2 whole entry, looked up, one chain of several): as the sequence (Q96SW2 whole entry, looked up) above
Chain of Protein cereblon/NAD-dependent protein deacetylase sirtuin-3, mitochondrial (Homo sapiens) (Q96SW2 whole entry, looked up, one chain of several): as the sequence (Q96SW2 whole entry, looked up) above
Chain of NAD-dependent protein deacylase sirtuin-6 (Q8N6T7 whole entry): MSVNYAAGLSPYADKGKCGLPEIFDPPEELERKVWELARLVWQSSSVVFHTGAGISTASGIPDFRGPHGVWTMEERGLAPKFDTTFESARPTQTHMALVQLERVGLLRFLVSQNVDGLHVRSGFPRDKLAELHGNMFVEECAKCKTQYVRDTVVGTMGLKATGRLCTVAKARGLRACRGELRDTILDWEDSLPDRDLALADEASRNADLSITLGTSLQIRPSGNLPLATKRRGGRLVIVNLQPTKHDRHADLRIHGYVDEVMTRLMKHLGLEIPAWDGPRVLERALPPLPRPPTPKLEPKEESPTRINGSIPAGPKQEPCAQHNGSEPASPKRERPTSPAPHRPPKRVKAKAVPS
Chain of Protein cereblon/NAD-dependent protein deacylase sirtuin-6 (Homo sapiens) (Q8N6T7 2-355 limits assumed): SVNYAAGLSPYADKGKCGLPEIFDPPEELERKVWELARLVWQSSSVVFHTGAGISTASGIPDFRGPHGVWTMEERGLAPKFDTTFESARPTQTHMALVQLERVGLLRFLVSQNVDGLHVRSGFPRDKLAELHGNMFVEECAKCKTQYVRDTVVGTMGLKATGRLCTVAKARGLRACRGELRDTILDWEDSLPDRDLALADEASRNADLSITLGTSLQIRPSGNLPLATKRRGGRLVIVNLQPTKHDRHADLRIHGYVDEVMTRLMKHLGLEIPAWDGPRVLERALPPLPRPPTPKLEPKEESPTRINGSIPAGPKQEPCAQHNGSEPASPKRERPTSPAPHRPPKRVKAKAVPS
Chain of Protein cereblon/NAD-dependent protein deacylase sirtuin-6 (Homo sapiens) (Q96SW2 whole entry partner): as the sequence (Q96SW2 whole entry, looked up) above
Chain of NAD-dependent protein deacylase sirtuin-5, mitochondrial (Q9NXA8 whole entry): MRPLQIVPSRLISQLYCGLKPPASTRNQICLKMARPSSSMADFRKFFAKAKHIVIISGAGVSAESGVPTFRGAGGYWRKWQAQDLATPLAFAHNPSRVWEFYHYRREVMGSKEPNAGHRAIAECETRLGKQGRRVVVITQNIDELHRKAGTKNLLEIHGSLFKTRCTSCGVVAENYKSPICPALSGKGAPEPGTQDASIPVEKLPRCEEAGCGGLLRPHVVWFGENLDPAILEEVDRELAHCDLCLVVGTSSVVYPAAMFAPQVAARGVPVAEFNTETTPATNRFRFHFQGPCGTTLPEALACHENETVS

Take `CCCCCCCCCCCCCC(=S)NCCCC[C@H](NC(=O)CCOCCOCCOCCOCCNc1cccc2c1C(=O)N(C1CCC(=O)NC1=O)C2=O)C(=O)Nc1ccccc1` (stereo partly specified): the IC50 in [1], in assay [3], in assay [10] and in assay [15] was more than 83 µM in each case. The outcome in assay [2], in assay [4], in [7], in assay [8], in assay [9] and in assay [11] was inactive. For the same molecule, the result in assay [14] was inactive. In addition, the outcome (in [5]; in assay [6]; in the assay with MCF7; in [13]) was Active. The Ratio in assay [12] is 0.36.

Source of the values: ChEMBL document CHEMBL4725483, “Simultaneous Inhibition of SIRT2 Deacetylase and Defatty-Acylase Activities via a PROTAC Strategy” (ACS Med Chem Lett, 2020).
